Measured values taken from PubChem BioAssay AID561 (The Scripps Research Institute Molecular Screening Center, 2006).
In all, about 65,000 compounds went through this assay and about 280 (0.43%) were called active. This excerpt belongs to a sample that is enriched for actives. Values without a mark were called inactive.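 Rule for the calls: active = inhibition above the mean of all tested compounds plus 3 SD (cut at about 52% in these data); inactive = the rest.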

biological target: Nuclear receptor ROR-alpha (Homo sapiens) (UniProt P35398); assay: inhibitors of orphan receptor RORA, primary screen, cell-based, luminescence (AID 561); settings: CHO-K1 Gal4-RORA LBD luciferase reporter, at 10 µM, stronger effect = higher value;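 note: 0% = RORA-transfected cells with DMSO and 100% = mock-transfected cells lacking RORA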
In short: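 Material: transiently transfected CHO-K1 cells, Gal4-DBD/human RORA-LBD fusion plus 5xGal4-luciferase reporter; doses: single concentration per compound, 10 µM final; incubation: 20 h at 37 °C; detection: luminescence from basal luciferase reporter expression; read-out: % inhibition of basal luciferase versus +RORA/-RORA DMSO controls; replication: tested once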

Chain of Nuclear receptor ROR-alpha (Homo sapiens) (P35398 whole entry, looked up, the tested form may be a part): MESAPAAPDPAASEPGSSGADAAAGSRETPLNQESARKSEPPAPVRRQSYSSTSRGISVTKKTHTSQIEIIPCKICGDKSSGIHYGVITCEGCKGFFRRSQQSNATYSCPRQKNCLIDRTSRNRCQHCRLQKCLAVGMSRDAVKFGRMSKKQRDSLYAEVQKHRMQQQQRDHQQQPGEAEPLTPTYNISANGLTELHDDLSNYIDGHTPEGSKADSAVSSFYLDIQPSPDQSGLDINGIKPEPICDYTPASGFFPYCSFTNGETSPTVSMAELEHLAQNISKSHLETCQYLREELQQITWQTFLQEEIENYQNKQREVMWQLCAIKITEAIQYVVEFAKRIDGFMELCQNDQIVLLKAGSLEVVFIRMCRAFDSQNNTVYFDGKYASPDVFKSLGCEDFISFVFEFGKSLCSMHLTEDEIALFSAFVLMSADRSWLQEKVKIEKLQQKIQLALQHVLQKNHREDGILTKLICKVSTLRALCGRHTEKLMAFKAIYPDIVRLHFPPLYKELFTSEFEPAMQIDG

SMILES | inhibition
O=c1[nH]c(-c2ccccc2)c(-c2ccccc2)[nH]1 | 23.5%
Cc1noc(C)c1COC(=O)Cn1c(C)nc2ccccc21 | -0.6%
CC1CCCN(Cc2nc3c(c(=O)n(C)c(=O)n3C)n2CC(=O)c2ccccc2)C1 (stereo unspecified) | -31.2%
COCCCNC(=O)C1CC(=O)N(c2ccc(C)cc2)C1 (stereo unspecified) | -6.1%
CCOC(=O)N1CCN(C(=O)C2CCN(c3ncnc4c3sc3cccc(F)c34)CC2)CC1 | 75.2% (active)
COc1ccc(C(=O)Nc2ccc3c(c2)OCO3)cc1OC | -69.8%
Cc1cccc(NC(=O)c2ccc3ccccc3n2)n1 | -83%
Cc1ccccc1CSc1nnc(-c2cccnc2)n1N | 7.1%
CC(C)n1c(SCC(=O)Nc2ccccc2N2CCCCC2)nc2c1c(=O)n(C)c(=O)n2C | 18.7%
COc1ccccc1C1/C(=C(/O)c2ccc(C)cc2)C(=O)C(=O)N1Cc1ccco1 (stereo unspecified) | -17.5%
CCNC(=O)CCc1nc(-c2ccc(C(C)(C)C)cc2)no1 | 88.3% (active)
CCOc1ccc(Nc2oc(Cc3ccccc3)nc2C#N)cc1 | -25.7%
COC(=O)Nc1ncc(CN2C(=O)c3ccccc3C2=O)s1 | 19.5%
O=C(OC1CCOC1=O)c1ccc(-c2nc3ccccc3s2)s1 (stereo unspecified) | 60.6% (active)
COc1ccc(OC)c(NC(=O)Cn2c(=O)oc3ccccc32)c1 | -7.4%
CCOC(=O)Cc1c(C)nc2c(C#N)c(C)nn2c1C | -2.8%
COc1ccccc1-n1nnnc1S(=O)(=O)Cc1ccc(Cl)cc1 | 54.4% (active)
CC1CN(C(=O)CN2C(=O)NC(C)(c3ccccc3)C2=O)CC(C)O1 (stereo unspecified) | 11.6%
O=C(Nc1nc(-c2ccncc2)cs1)C1COc2ccccc2O1 (stereo unspecified) | -15.8%
CCNS(=O)(=O)c1ccc(NC(=O)Nc2cccc(OC)c2)cc1 | 10%
OC(COc1ccc2ccccc2c1)CN1CCOCC1 (stereo unspecified) | -16.8%
COc1ccc(-n2c(SC)nc(O)cc2=O)cc1 | 8.5%

SMILES | inhibition
COc1ccc(-c2noc(-c3cccc(OC)c3OC)n2)cc1OC | -89.8%
CN(C)c1cc(N)c2ccccc2n1 (tested in a mixture with another compound) | -3.2%
O=C(CSc1nc2ccccc2[nH]1)c1cccs1 | -56.5%
Cc1cc(C)nc(N2CCN(c3ncnc4c3oc3ccccc34)CC2)n1 | 7.6%
Cc1cccc(NC(=O)CSc2nc3c(c(=O)[nH]2)CCC3)c1C | 0.6%
CCC(=O)Oc1cccc(C(=O)Nc2ccc(-c3nnc(-c4ccco4)o3)cc2)c1 | -112%
CC(C)OC(=O)C(C#N)c1nc2ccccc2nc1N1CCN(Cc2ccccc2)CC1 (stereo unspecified) | -19.7%
O=C(CNC(=O)c1ccco1)OCC(=O)c1ccccc1 | 10.7%
COc1ccc(C(=O)CSc2nnc(COc3ccccc3)n2Cc2ccco2)cc1 | -7.7%
COc1ccc(Cl)cc1S(=O)(=O)Nc1cccc(C(=O)O)c1 | 2.9%
CC1(C)NC(=O)N(CCOc2cccc(Oc3ccccc3)c2)C1=O | -0.4%
COc1ccc(OC)c(CNC(=O)C2CCCN(c3nc4ccccc4o3)C2)c1 (stereo unspecified) | 33.3%
Cn1c(=O)c(C(=O)Nc2ncccn2)c(O)c2ccccc21 | -61%
CCOC(=O)c1nc(-c2ccc3c(c2)OCO3)[nH]c1C | -66.7%
C=C(C)CSc1nc(N)c2c3c(sc2n1)CCC3 | -56.2%
C=CCOc1nc2c(c(=O)n(C)c(=O)n2C)n1Cc1ccc(Cl)cc1Cl | 63.5% (active)
CC(=O)NC(Cc1ccc(F)cc1)C(=O)O (stereo unspecified) | 4.4%
CCCOC(=O)c1[nH]c2c(c1C)C(=O)CC(c1cc(OC)c(OC)c(OC)c1)C2 (stereo unspecified) | 61.1% (active)
c1ccc(-n2ncc3c2ncn2c(CSc4nc5ccccc5s4)nnc32)cc1 | 25%
COC(=O)CCSc1nccn1Cc1ccccc1 | 7.6%
Cc1ccnc(N2CCCC(C(=O)Nc3cc(F)ccc3C)C2)n1 (stereo unspecified) | 5.7%
O=C(CC1NCCNC1=O)Nc1ccc(Oc2ccccc2)cc1 (stereo unspecified) | -7.9%

SMILES | inhibition
Cc1ccccc1OCC(=O)Nc1ccc(N2CCN(C(=O)C(C)C)CC2)c(Cl)c1 | 52% (active)
CC[C@]1(O)CC2CN(CCc3c([nH]c4ccccc34)[C@@](C(=O)OC)(c3cc4c(cc3OC)N(C=O)[C@H]3[C@@](O)(C(=O)OC)[C@H](OC(C)=O)[C@]5(CC)C=CCN6CC[C@]43[C@@H]65)C2)C1 (stereo partly specified) | 54% (active)
CN(c1ccc(C(=O)NCCC2=CCCCC2)cc1)S(C)(=O)=O | -63%
Cn1c(SCc2c(F)cccc2Cl)nnc1-c1cnccn1 | -62.8%
CCOc1ccccc1NC(=O)CCN1CCN(S(=O)(=O)c2ccc(OC)cc2)CC1 | 0.6%
CCOC(=O)Nc1ccccc1N1C(=O)c2ccccc2C1=O | -13%
CCCCOc1ccc(-c2ncc(C(=O)OCC)c(N)n2)cc1 | -59.3%
O=C(Nc1c(C(=O)N2CCCCC2)cnn1-c1ccccc1)c1ccco1 | -6.7%
O=C(CN1C(=O)c2ccccc2S1(=O)=O)N1CCc2ccccc21 | 37.4%
Cc1ccc(NC(=O)c2nc[nH]c2C(=O)N2CCCCC2)c(C(=O)c2ccccc2)c1 | 24.7%
C#CCNc1nc(C(C)C)nc2c1nnn2Cc1ccccc1F | -1.9%
CNC(=O)CSc1nnnn1-c1ccc(C)cc1C | 14%
CCS(=O)(=O)N1CCCC(C(=O)NCc2ccc(C)cc2)C1 (stereo unspecified) | 5.2%
CN(Cc1ccccc1)c1nc2c(c(=O)[nH]c(=O)n2C)n1CCSc1nc2ccccc2[nH]1 | -1.9%
COc1cc(-n2c(C)nc3cc(C(=O)NCc4ccco4)ccc32)cc(OC)c1OC | -5.4%
O=C(NC1=NCCS1)c1ccc(Cl)s1 | -80.1%
CCCOc1ccccc1C(=O)NCCCC(=O)O | 16.7%
CSc1cccc(NC(=O)C2CCCN2S(=O)(=O)c2ccc3c(c2)CCC(=O)N3)c1 (stereo unspecified) | -14%
CC[C@H]1CN2CCc3cc(OC)c(OC)cc3[C@@H]2C[C@@H]1C[C@H]1NCCc2cc(OC)c(OC)cc21 | 95.3% (active)
COc1ccccc1C(=O)C(O)c1ccccc1OC (stereo unspecified) | -19.7%
Cc1ccc(Cn2nnc3c(=O)n(CC(=O)N4CCCCC4)cnc32)cc1 | 19.7%
COCCCNC(=O)Cn1cc(C(=O)C2CC2)c2ccccc21 | -7.6%
